ChEMBL document CHEMBL1153726, “Synthesis and anticancer activity of sclerophytin-inspired hydroisobenzofurans” (Bioorg Med Chem Lett, 2009)

What was measured:
Type in all cases: functional
[1] = system: HCT-15; test: Growth inhibition of human HCT15 cells at 1 nM after 96 hrs by MTT assay; parameters: scale not given: the % may be the effect or the level left
[2] = system: DU-145; test: Growth inhibition of human DU145 cells after 96 hrs by MTT assay; conditions: DU-145, 96 h
[3] = system: MDA-MB-468; test: Growth inhibition of human MDA-MB-468 cells at 1 uM after 96 hrs by MTT assay; parameters: scale not given: the % may be the effect or the level left
[4] = system: ACHN; test: Growth inhibition of human ACHN cells after 96 hrs by MTT assay
[5] = system: EKVX; test: Growth inhibition of human EKVX cells at 100 nM after 96 hrs by MTT assay; parameters: scale not given: the % may be the effect or the level left
[6] = system: MCF7; test: Growth inhibition of human MCF7 cells at 100 nM after 96 hrs by MTT assay; parameters: scale not given: the % may be the effect or the level left
[7] = system: NCI/ADR-RES; test: Growth inhibition of human NCI/ADR-RES cells at 1 uM after 96 hrs by MTT assay; parameters: scale not given: the % may be the effect or the level left
[8] = system: PC-3; test: Growth inhibition of human PC3 cells at 1 nM after 96 hrs by MTT assay; parameters: scale not given: the % may be the effect or the level left
[9] = system: HCC 2998; test: Growth inhibition of human HCC2998 cells at 100 nM after 96 hrs by MTT assay; parameters: scale not given: the % may be the effect or the level left
[10] = system: NCI-H322M; test: Growth inhibition of human NCI-H322M cells at 1 nM after 96 hrs by MTT assay; parameters: scale not given: the % may be the effect or the level left
[11] = system: LOX IMVI; test: Growth inhibition of human LOXIMVI cells at 10 uM after 96 hrs by MTT assay; parameters: scale not given: the % may be the effect or the level left
[12] = system: KM12; test: Growth inhibition of human KM12 cells at 10 uM after 96 hrs by MTT assay; parameters: scale not given: the % may be the effect or the level left
[13] = system: A498; test: Growth inhibition of human A498 cells at 10 uM after 96 hrs by MTT assay; parameters: scale not given: the % may be the effect or the level left
[14] = system: Malme-3M; test: Growth inhibition of human MALME-3M cells at 100 nM after 96 hrs by MTT assay; parameters: scale not given: the % may be the effect or the level left
[15] = system: MDA-MB-231; test: Growth inhibition of human MDA-MB-231 cells at 100 nM after 96 hrs by MTT assay; parameters: scale not given: the % may be the effect or the level left
[16] = system: BT-549; test: Growth inhibition of human BT549 cells at 1 nM after 96 hrs by MTT assay; parameters: scale not given: the % may be the effect or the level left
[17] = system: 786-0; test: Growth inhibition of human 786-0 cells at 1 nM after 96 hrs by MTT assay; parameters: scale not given: the % may be the effect or the level left
[18] = system: MCF7; test: Growth inhibition of human MCF7 cells after 96 hrs by MTT assay; conditions: MCF7, 96 h
Method in brief: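 Run in the NCI 60 human tumour cell line panel as a five-dose assay. GI50 and LC50 were reported for each cell line.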

[19] = Growth inhibition of human RPMI8266 cells at 1 nM after 96 hrs by MTT assay; parameters: scale not given: the % may be the effect or the level left
[20] = system: MOLT-4; test: Growth inhibition of human MOLT4 cells at 100 nM after 96 hrs by MTT assay; parameters: scale not given: the % may be the effect or the level left
[21] = read-out: LC50 (the source's name)
[22] = read-out: Log10GI50 (converted)
[23] = read-out: Log10LC50 (converted)

`C=C(C)[C@H]1CC=C(C)C2=CO[C@@H](c3ccccc3F)[C@@H]21` gave an Activity [1] of 94%, a GI50 ([2]; read-out: GI50) of 5.53 µM and a CC50 [2, 21] of 94.5 µM. The GI50 [2, 22] was 5.5 µM, the CC50 [2, 23] was 95.5 µM and the TGI ([2]; read-out: Log10TGI (converted)) was 26.3 µM. The TGI ([2]; read-out: TGI) was 26.1 µM, the Activity [3] was 11% and the GI50 ([4]; read-out: GI50) was 6.39 µM. For the same compound, the CC50 [4, 21] was 43.8 µM, the GI50 [4, 22] was 6.46 µM and the CC50 [4, 23] was 43.7 µM. For the same compound, the TGI ([4]; read-out: Log10TGI (converted)) was 19.1 µM, the TGI ([4]; read-out: TGI) was 19 µM and the Activity [5] was 80%. It also gave an Activity [6] of 83%, an Activity [7] of 26% and an Activity [8] of 95%. The Activity [9] was 97%, the Activity [10] was 95% and the Activity [11] was 89.75%. For the same compound, the Activity [12] was 85.93%, the Activity [13] was 104.48% and the Activity [14] was 74%. The Activity [15] was 81%, the Activity [16] was 97% and the Activity [17] was 99%. It also gave a GI50 ([18]; read-out: GI50) of 3.77 µM, a CC50 [18, 21] of 63.9 µM and a GI50 [18, 22] of 3.8 µM. For the same compound, the CC50 [18, 23] was 64.6 µM, the TGI ([18]; read-out: Log10TGI (converted)) was 18.6 µM and the TGI ([18]; read-out: TGI) was 18.8 µM. It also gave an Activity [19] of 78% and an Activity [20] of 81%.
